From ChEMBL document CHEMBL1269008, “Electron density guided fragment-based lead discovery of ketohexokinase inhibitors” (J Med Chem, 2010)
Converted amounts (≈) assume the structure as drawn.

Key:
[1] = Cmax in Sprague-Dawley rat at 10 mg/kg, po; assay type: ADME, organism-based; set-up: dose 10 mg/kg, route oral; details: in vivo
Summary of the method: (§1)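 Male SPF Sprague-Dawley rats (~250 g), n=4. HCl salt dissolved in 20% HPBCD, adjusted to pH 4.5 with NaOH. 10 mg/kg by gastric intubation. Blood sampled at 0.5, 1, 2, 4, 8 and 24 h. Parameters derived from each animal's plasma concentration-time profile by limited PK analysis.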

Cytochrome P450 2C9 = Cytochrome P450 2C9 (Homo sapiens, UniProt P11712); test: Inhibition of human recombinant CYP2C9; assay type: ADME
[2] = Clearance in Sprague-Dawley rat at 2 mg/kg, iv and 10 mg/kg, po; assay type: ADME, organism-based; details: in vivo
Summary of the method: (§2)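 Male SPF Sprague-Dawley rats (~250 g), n=4, vehicle 20% HPBCD at pH 4.5. Dosing was 2.0 mg/kg iv into the jugular vein, with blood taken at 7 and 20 min and 1, 2, 4, 8 and 24 h. Oral arm was 10 mg/kg by gastric intubation. Parameters came from each animal's plasma profile.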

Cytochrome P450 2D6 = Cytochrome P450 2D6 (Homo sapiens, UniProt P10635); test: Inhibition of human recombinant CYP2D6; assay type: ADME
Cytochrome P450 3A4 = Cytochrome P450 3A4 (Homo sapiens, UniProt P08684); test: Inhibition of human recombinant CYP3A4; assay type: ADME
[3] = Oral bioavailability in Sprague-Dawley rat at 10 mg/kg; assay type: ADME, organism-based; details: in vivo; summary of the method: as §1
[4] = Metabolic stability in human liver microsomes after 10 mins; assay type: ADME, Microsome; details: read-out: Stability
[5] = Metabolic stability in rat liver microsomes after 10 mins; assay type: ADME, Microsome; details: read-out: Stability
Cytochrome P450 2C19 = Cytochrome P450 2C19 (Homo sapiens, UniProt P33261); test: Inhibition of human recombinant CYP2C19; assay type: ADME
[6] = Aqueous solubility of the compound in water; assay type: physicochemical
[7] = Permeability from basolateral to apical side of human Caco-2 cells; assay type: ADME, cell-based
Summary of the method: (§3)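 Caco-2 monolayers cultured 21 days on Transwells. Compound at 10 μM in HBSS with 25 mM HEPES pH 7.4, added to the apical or basolateral side. Lucifer Yellow in donor buffer checked monolayer integrity. After 1 h at 37 °C, both chambers were sampled into acetonitrile with internal standard and measured by LC-MS/MS to calculate Papp.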

[8] = molecular target: 5-hydroxytryptamine receptor 2B (Homo sapiens) (UniProt P41595); test: Inhibition of 5HT2B at 10 uM
[9] = AUClast in Sprague-Dawley rat at 10 mg/kg, po; assay type: ADME, organism-based; set-up: time 0 - last, dose 10 mg/kg, route oral; details: plasma; summary of the method: as §1
[10] = Inhibition of PKA at 10 uM
Summary of the method: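 Commercial panel of 200 protein kinases, with compound at 10 μM and ATP at 10 μM. Percent inhibition is from a single concentration.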

[11] = molecular target: 5-hydroxytryptamine receptor 7 (Homo sapiens) (UniProt P34969); test: Inhibition of 5HT7 at 10 uM
[12] = Volume of distribution in Sprague-Dawley rat at 2 mg/kg, iv and 10 mg/kg, po; assay type: ADME, organism-based; details: in vivo; summary of the method: as §2
[13] = Aqueous solubility of the compound in phosphate buffered saline at pH 7.4; assay type: physicochemical
[14] = Permeability from apical to basolateral side of human Caco-2 cells; assay type: ADME, cell-based; summary of the method: as §3
[15] = molecular target: T1, 5-hydroxytryptamine receptor 1A (Homo sapiens) (UniProt P08908); test: Inhibition of 5HT1A at 10 uM
T1 sequence (whole entry): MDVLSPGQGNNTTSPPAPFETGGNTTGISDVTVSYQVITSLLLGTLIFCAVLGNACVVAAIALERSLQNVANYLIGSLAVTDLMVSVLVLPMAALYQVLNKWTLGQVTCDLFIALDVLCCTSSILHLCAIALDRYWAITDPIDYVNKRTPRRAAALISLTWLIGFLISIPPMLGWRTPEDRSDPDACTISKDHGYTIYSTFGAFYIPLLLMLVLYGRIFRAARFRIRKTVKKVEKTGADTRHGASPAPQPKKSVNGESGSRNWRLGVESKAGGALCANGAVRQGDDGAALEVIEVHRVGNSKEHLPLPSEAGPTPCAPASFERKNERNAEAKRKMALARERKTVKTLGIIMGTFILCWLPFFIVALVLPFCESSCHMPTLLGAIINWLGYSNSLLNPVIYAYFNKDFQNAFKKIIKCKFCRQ

[16] = Aqueous solubility of the compound in phosphate buffered saline at pH 2; assay type: physicochemical
[17] = Aqueous solubility of the compound in […]; assay type: physicochemical
Cytochrome P450 1A2 = molecular target: T2, Cytochrome P450 1A2 (Homo sapiens, UniProt P05177); test: Inhibition of human recombinant CYP1A2; assay type: ADME
T2 sequence (P05177 whole entry): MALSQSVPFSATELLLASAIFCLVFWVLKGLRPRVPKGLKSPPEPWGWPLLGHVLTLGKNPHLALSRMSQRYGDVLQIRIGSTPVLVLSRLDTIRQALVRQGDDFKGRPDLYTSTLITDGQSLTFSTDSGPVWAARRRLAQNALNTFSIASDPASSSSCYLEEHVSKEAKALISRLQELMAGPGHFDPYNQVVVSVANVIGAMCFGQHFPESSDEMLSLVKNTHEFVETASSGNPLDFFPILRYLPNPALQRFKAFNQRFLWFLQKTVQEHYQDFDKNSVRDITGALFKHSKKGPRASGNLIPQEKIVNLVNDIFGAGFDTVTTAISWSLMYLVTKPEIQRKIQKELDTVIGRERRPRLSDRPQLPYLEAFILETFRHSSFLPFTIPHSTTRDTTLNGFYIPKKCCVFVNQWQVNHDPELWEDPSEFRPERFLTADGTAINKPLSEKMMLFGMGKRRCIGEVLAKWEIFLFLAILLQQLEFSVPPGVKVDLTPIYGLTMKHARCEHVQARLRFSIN

Sequence of Cytochrome P450 3A4 (P08684 whole entry): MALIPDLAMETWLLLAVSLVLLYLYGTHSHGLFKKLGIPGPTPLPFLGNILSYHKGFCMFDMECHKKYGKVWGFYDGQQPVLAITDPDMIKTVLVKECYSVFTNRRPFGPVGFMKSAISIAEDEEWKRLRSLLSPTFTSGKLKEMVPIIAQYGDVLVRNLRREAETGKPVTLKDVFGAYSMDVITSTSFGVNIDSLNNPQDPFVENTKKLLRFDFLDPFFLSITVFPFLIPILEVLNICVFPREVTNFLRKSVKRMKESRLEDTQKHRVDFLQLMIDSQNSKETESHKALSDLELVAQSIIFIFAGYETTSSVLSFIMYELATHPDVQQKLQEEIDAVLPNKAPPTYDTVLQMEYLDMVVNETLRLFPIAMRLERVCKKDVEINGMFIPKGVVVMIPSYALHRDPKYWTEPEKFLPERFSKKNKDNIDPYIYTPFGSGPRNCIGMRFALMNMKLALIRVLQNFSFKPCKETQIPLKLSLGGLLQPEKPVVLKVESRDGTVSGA
Sequence of Cytochrome P450 2C9 (P11712 whole entry): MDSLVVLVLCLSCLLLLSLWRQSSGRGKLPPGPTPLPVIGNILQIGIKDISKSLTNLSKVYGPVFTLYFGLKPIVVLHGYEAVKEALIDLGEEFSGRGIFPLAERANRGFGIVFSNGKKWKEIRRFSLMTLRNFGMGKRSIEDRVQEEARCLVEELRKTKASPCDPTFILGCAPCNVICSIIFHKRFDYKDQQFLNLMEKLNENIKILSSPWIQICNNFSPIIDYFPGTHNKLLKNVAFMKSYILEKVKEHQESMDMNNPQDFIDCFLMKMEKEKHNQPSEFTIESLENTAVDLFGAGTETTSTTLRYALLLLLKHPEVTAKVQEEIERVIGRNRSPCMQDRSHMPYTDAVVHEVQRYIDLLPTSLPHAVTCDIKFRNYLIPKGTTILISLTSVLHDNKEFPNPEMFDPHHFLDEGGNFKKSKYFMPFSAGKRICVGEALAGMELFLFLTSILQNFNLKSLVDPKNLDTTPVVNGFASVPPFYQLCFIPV
Sequence of 5-hydroxytryptamine receptor 7 (Homo sapiens) (P34969 whole entry): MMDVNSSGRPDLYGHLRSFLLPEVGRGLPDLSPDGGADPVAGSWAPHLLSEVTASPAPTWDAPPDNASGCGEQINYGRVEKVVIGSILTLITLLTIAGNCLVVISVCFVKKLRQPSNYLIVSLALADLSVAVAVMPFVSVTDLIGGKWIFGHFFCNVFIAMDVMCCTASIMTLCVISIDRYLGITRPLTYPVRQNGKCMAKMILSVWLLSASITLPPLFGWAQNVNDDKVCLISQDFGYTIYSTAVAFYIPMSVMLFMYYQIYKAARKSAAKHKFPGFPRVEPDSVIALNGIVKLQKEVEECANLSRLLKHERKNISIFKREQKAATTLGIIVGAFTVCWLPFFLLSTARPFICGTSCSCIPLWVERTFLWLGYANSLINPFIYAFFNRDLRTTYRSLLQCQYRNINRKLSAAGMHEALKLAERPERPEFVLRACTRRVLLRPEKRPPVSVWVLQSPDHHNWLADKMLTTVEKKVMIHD
Sequence of 5-hydroxytryptamine receptor 2B (Homo sapiens) (P41595 whole entry): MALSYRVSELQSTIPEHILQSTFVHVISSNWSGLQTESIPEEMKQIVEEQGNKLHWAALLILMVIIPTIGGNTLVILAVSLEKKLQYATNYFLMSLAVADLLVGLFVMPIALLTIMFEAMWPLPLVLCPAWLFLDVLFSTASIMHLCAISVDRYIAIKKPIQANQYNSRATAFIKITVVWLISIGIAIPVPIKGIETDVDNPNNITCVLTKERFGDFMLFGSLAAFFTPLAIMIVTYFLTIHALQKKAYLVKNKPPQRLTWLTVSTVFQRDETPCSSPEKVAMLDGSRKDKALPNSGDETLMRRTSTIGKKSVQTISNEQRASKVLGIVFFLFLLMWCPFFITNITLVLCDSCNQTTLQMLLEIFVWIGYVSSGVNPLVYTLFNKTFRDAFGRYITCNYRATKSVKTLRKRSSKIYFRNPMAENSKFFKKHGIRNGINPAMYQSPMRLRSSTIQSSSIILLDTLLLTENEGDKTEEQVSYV
Sequence of Cytochrome P450 2D6 (P10635 whole entry): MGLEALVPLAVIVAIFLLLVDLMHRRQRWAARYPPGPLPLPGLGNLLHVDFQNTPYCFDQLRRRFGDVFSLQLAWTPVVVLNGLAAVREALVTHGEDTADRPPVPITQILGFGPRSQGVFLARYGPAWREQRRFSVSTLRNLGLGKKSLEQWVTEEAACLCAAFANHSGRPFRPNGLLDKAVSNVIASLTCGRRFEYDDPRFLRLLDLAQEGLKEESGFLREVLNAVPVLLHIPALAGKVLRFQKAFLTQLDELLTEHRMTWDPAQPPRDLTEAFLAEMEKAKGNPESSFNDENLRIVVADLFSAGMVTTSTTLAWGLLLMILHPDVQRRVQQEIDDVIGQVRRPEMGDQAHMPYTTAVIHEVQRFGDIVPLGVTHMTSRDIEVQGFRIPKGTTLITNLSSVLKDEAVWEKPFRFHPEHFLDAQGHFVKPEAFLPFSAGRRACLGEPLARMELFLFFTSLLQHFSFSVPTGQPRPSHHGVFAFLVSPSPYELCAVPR
Sequence of Cytochrome P450 2C19 (P33261 whole entry): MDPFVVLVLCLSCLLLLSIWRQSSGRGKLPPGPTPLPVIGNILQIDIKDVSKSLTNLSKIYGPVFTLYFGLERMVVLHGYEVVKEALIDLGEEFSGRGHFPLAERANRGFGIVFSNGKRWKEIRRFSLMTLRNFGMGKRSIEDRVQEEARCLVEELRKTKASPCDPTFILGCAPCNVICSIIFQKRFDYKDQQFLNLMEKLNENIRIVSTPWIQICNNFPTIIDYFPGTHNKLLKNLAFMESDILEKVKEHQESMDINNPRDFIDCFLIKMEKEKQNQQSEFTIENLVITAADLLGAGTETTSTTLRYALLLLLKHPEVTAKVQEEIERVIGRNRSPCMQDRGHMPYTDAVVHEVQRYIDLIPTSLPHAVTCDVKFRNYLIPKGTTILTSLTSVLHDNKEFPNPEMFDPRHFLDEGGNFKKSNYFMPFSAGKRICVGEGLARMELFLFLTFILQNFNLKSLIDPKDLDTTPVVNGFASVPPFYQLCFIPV

Cmax [1]: 0.529 µg/mL | IC50 (Cytochrome P450 2C9): > 10 µM | clearance [2]: 0.696 L/h/kg | IC50 (Cytochrome P450 2D6): > 10 µM | IC50 (Cytochrome P450 3A4): > 10 µM | bioavailability [3]: 75.4% | remaining at 10 min [4]: 96% | remaining at 10 min [5]: 95% | IC50 (Cytochrome P450 2C19): > 10 µM | solubility [6]: 40.7 µM (≈ 14.9 µg/mL) | Papp B→A [7]: 94.7 nm/s | inhibition [8]: 91% | AUC(0-t) [9]: 9.03 µg·h/mL | inhibition [10]: 99% | inhibition [11]: 95% | Vd [12]: 8.53 L/kg | solubility [13]: 45.2 µM (≈ 16.6 µg/mL) | Papp A→B [14]: 16.5 nm/s | inhibition [15]: 83% | solubility [16]: 35.3 µM (≈ 12.9 µg/mL) | solubility [17]: 40 µM (≈ 14.7 µg/mL) | IC50 (Cytochrome P450 1A2): > 10 µM
SMILES: CSc1nn(-c2ccccc2)c2cc(NC(=O)C3CCNCC3)ccc12
